According to ChEMBL document CHEMBL1145920 (J Med Chem, 2003):
Values after ≈ are worked out from the molar mass of the structure shown.

Legend:
[1] = target: T1, Vascular endothelial growth factor receptor 2 (Homo sapiens, UniProt P35968); test: In vitro inhibitory concentration against human vascular endothelial growth factor receptor 2
Outline: (§1)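 Baculovirus-expressed human kinase cytoplasmic domains; ELISA-type assay with time-resolved fluorescence readout (Eu-N1 antiphosphotyrosine antibody). […] For VEGF-R2, PLC-γ/GST fusion substrate and 15 min at 37 °C.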

[2] = target: T1, Vascular endothelial growth factor receptor 2; test: Inhibition of Vascular endothelial growth factor receptor 2 autophosphorylation by VEGF in human umbilical vein endothelial cells (HUVECs) at 200 nM; assay type: cell-based; settings: HUVEC
Outline: (§2)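 Subconfluent HUVECs serum-starved 1 h at 37 °C in EBM-2 with 0.05% BSA, with drug or DMSO present, then stimulated with 10 ng/mL human VEGF for 5 min. Lysates protein-normalized, anti-VEGF-R2 immunoprecipitated, run on SDS-PAGE, antiphosphotyrosine immunoblot, ECL.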

[3] = target: T1, Vascular endothelial growth factor receptor 2; test: Inhibition of Vascular endothelial growth factor receptor 2 autophosphorylation by VEGF in human umbilical vein endothelial cells (HUVECs) at 50 nM; assay type: cell-based; settings: HUVEC; outline: as §2
[4] = target: T1, Vascular endothelial growth factor receptor 2; test: Inhibition of Vascular endothelial growth factor receptor 2 autophosphorylation by VEGF in human umbilical vein endothelial cells (HUVECs) at 10 nM; assay type: cell-based; settings: HUVEC; outline: as §2
[5] = target: T1, Vascular endothelial growth factor receptor 2; test: Inhibition of Vascular endothelial growth factor receptor 2 autophosphorylation by VEGF in human umbilical vein endothelial cells (HUVECs) at 100 nM; assay type: cell-based; settings: HUVEC; outline: as §2
[6] = system: Mus musculus; test: Antitumor activity against SVR tumor growth in mice by administration of 23.8 mg/kg b.i.d.; assay type: functional; settings: oral
Outline: (§3)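 Female athymic nu/nu mice, 6–8 weeks old; 1×10^6 SVR murine angiosarcoma cells implanted sc in right flank with Matrigel (1:1 v/v). At tumor volumes of 80–180 mm³, randomized (usually 8–10/group) and dosed orally b.i.d. (T = 0, 8 h), 0.35–23.8 mg/kg at 100 μL/dose; vehicles PG:Tween 80 (1:1) or 1% HOAc. Caliper tumor volumes every 3–4 days; Mann–Whitney test.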

[7] = target: T2, Vascular endothelial growth factor receptor (Homo sapiens) (UniProt P17948+P35916+P35968); settings: Capillary, HUVEC, 400 nM
T2 sequence (P17948 whole entry, looked up): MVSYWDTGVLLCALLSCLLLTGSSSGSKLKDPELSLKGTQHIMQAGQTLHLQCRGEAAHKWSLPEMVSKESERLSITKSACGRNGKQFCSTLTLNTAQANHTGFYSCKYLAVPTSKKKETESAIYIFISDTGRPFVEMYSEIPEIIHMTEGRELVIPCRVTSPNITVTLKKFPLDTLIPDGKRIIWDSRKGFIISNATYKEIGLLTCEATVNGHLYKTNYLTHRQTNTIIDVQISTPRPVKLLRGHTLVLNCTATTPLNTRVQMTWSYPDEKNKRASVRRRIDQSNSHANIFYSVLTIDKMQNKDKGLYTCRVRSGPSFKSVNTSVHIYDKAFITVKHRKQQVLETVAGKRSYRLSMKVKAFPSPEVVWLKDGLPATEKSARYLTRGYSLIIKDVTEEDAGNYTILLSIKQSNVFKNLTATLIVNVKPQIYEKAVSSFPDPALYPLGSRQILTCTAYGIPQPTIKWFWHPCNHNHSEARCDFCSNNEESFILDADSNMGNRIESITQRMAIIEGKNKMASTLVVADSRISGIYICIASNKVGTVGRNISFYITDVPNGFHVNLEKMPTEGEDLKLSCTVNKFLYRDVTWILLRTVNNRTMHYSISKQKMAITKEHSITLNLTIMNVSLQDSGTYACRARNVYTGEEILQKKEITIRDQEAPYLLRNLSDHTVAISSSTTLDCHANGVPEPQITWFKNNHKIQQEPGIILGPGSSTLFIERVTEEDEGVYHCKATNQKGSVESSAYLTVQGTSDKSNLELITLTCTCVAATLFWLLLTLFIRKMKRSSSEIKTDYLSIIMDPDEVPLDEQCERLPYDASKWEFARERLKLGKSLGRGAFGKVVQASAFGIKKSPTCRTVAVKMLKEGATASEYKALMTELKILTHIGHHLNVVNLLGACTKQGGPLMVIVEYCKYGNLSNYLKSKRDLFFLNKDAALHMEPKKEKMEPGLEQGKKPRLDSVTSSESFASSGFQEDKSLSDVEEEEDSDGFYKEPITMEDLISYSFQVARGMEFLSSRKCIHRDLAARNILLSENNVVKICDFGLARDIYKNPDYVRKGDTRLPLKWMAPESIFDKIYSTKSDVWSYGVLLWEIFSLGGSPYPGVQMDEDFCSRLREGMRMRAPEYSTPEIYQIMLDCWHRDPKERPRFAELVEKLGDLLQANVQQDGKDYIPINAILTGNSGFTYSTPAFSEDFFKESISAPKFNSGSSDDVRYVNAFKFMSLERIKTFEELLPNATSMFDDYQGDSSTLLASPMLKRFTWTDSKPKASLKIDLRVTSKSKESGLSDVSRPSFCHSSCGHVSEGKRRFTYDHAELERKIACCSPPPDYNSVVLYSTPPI
T2 sequence (P35916 whole entry, looked up): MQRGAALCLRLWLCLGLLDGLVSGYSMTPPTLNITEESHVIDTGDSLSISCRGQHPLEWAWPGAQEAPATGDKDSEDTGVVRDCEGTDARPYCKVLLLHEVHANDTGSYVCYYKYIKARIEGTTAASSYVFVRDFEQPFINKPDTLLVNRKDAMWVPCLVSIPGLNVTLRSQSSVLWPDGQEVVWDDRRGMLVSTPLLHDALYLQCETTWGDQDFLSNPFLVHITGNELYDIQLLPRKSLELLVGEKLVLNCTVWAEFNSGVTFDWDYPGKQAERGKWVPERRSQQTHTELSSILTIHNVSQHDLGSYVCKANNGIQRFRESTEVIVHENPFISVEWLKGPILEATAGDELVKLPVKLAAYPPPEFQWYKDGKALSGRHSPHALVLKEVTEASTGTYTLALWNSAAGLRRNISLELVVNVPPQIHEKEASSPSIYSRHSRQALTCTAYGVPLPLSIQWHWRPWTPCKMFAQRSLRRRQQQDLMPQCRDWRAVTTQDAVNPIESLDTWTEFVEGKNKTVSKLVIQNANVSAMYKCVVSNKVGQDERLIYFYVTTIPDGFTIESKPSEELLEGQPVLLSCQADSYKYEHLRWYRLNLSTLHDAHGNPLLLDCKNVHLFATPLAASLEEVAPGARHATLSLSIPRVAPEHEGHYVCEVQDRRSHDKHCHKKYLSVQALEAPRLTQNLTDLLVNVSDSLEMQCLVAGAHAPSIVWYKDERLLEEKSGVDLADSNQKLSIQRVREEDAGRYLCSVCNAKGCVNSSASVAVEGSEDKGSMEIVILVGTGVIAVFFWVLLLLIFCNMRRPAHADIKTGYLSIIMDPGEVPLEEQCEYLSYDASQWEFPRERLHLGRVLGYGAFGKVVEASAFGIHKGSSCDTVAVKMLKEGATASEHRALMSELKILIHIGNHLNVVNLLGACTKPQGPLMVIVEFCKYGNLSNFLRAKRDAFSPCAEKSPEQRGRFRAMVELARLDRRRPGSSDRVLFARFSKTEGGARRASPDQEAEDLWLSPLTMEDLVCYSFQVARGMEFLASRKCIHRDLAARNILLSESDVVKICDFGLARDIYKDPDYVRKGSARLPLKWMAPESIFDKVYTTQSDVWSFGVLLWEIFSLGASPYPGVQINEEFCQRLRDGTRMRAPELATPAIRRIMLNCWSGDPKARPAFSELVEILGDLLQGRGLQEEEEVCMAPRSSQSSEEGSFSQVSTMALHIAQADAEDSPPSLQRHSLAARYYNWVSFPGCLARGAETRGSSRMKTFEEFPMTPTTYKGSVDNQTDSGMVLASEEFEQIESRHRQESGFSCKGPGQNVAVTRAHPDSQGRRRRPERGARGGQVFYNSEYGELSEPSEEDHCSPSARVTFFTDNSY
T2 sequence (P35968 whole entry, looked up): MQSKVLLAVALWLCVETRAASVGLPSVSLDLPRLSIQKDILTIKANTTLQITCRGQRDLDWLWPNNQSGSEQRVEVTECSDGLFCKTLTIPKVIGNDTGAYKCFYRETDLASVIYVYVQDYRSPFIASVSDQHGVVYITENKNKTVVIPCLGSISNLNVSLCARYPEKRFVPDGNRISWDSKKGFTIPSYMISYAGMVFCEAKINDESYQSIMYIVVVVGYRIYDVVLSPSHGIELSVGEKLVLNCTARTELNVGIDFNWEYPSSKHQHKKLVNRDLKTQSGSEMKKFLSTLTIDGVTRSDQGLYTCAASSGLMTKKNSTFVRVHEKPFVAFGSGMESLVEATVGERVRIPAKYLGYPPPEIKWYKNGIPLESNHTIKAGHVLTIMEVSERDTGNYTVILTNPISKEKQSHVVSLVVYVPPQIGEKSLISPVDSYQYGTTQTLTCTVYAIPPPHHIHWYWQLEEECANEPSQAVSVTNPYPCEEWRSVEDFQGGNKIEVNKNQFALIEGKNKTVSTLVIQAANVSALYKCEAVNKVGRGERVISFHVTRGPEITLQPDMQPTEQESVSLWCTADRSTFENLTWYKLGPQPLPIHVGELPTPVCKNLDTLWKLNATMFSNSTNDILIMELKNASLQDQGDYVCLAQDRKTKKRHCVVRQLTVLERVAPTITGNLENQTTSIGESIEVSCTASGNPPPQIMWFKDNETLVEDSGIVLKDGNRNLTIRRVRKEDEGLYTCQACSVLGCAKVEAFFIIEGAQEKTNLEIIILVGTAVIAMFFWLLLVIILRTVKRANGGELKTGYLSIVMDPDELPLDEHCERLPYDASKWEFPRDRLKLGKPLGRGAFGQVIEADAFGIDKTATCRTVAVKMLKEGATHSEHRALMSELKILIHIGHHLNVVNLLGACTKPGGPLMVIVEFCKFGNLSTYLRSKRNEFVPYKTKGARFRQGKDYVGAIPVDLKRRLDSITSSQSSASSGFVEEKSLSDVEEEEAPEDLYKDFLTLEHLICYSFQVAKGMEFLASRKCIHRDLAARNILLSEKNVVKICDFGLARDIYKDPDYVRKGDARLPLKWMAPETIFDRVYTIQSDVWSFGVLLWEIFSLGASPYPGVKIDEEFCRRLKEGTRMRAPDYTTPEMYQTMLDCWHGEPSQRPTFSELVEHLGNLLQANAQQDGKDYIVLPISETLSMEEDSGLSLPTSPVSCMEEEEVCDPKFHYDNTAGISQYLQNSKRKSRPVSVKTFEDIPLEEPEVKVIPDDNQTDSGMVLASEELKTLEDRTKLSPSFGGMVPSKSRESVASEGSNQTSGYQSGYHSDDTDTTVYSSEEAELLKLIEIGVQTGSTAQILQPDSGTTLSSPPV

[8] = target: Mitogen-activated protein kinase 14 (Homo sapiens, UniProt Q16539); test: Inhibition of Mitogen-activated protein kinase p38 alpha
Outline: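 Enzyme was activated recombinant human GST-p38α.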

[9] = target: Mitogen-activated protein kinase 8 (Homo sapiens, UniProt P45983); test: Inhibition of c-Jun N-terminal kinase 1-beta 1
Sequence of Mitogen-activated protein kinase 8 (P45983 whole entry): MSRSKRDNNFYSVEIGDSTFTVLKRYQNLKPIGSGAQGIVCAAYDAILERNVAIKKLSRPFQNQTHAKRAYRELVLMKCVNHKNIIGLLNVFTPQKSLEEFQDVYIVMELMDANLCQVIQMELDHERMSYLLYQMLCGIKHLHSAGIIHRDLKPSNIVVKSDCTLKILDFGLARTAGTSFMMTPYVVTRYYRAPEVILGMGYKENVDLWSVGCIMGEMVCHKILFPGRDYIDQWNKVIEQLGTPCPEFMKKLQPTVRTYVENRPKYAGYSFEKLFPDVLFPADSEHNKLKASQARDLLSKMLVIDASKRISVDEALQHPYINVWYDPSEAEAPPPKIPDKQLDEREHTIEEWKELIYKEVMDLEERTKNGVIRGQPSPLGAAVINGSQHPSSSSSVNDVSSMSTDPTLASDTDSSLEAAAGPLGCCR

[10] = target: Cyclin-dependent kinase 1/cyclin B (Homo sapiens, UniProt P06493); test: Inhibition of Cyclin-dependent kinase 1-cyclin B; assay type: protein-complex assay
Outline: (§4)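 Enzymes were baculovirus-expressed recombinant human cytoplasmic domains: CDK1/cyclinB and CHK1.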

[11] = target: T1, Vascular endothelial growth factor receptor 2; settings: HUVEC, 10 nM
[12] = system: Mus musculus; test: Antitumor activity against SVR tumor growth in mice by administration of 20 mg/kg b.i.d.; assay type: functional; settings: oral; outline: as §3
[13] = target: Serine/threonine-protein kinase Chk2 (Homo sapiens, UniProt O96017); test: Inhibition of Serine/threonine-protein kinase Chk2 (CDS1 receptor)
Sequence of Serine/threonine-protein kinase Chk2 (O96017 whole entry): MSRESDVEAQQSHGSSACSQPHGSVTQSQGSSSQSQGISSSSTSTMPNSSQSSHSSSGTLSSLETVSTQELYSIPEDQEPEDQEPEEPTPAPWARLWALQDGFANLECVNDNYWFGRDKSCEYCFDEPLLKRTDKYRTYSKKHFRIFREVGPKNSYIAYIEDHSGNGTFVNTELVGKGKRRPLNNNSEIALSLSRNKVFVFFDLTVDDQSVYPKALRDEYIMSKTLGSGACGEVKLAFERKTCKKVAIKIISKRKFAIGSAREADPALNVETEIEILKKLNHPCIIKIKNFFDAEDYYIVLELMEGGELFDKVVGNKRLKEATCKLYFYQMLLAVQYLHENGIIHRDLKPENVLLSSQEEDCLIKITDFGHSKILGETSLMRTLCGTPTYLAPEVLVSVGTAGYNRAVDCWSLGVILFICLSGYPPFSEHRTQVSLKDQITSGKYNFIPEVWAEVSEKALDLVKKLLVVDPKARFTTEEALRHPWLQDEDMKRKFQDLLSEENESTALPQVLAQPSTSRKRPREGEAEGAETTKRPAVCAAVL

[14] = system: Mus musculus; test: Inhibition of murine SVR angiosarcoma in mice administered b.i.d. for 10 days; assay type: functional; settings: oral, 240 h, read-out: MED; outline: as §3
[15] = target: Mast/stem cell growth factor receptor Kit (Homo sapiens, UniProt P10721); test: Inhibition of Proto-oncogene tyrosine-protein kinase Kit
[16] = target: T3, Receptor-type tyrosine-protein kinase FLT3 (Homo sapiens, UniProt P36888); test: Inhibition of Tyrosine-protein kinase receptor FLT3 (fms-related tyrosine kinase 3) receptor
T3 sequence (P36888 whole entry): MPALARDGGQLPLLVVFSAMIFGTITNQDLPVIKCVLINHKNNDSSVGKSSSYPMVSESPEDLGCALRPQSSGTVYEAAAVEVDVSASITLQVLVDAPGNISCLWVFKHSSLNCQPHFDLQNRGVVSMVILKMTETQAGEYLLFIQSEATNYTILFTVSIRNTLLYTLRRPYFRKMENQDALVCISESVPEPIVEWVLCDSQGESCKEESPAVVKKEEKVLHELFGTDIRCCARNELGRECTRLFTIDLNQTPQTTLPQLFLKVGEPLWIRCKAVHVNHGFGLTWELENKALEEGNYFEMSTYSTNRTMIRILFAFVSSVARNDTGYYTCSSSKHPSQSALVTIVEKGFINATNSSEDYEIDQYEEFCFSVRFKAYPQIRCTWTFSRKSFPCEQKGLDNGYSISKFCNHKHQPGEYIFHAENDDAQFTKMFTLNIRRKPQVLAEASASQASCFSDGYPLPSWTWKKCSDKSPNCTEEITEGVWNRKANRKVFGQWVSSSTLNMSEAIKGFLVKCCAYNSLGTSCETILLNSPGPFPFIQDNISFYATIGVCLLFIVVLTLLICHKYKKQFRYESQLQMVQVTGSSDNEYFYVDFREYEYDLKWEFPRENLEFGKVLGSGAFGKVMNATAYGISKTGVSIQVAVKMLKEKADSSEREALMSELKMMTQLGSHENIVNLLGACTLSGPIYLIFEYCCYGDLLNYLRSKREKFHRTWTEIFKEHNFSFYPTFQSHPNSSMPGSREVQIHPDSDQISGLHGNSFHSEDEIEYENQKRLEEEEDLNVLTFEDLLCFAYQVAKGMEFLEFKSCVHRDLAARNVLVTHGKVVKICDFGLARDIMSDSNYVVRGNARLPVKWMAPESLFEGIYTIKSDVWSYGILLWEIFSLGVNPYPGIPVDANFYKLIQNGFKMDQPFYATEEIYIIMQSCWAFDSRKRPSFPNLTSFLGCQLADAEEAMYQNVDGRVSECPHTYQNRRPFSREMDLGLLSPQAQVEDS
Outline: (§5)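 Recombinant human cytoplasmic kinase domains (TrkA, Flt-3) expressed in baculovirus-infected insect cells. […] Eu-N1 antiphosphotyrosine detection by time-resolved fluorescence.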

[17] = target: T1, Vascular endothelial growth factor receptor 2; test: Inhibition of human Vascular endothelial growth factor receptor 2
Outline: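 Baculovirus-expressed recombinant human VEGF-R2 cytoplasmic domain was assayed by ELISA with a GST–phospholipase C-γ fusion substrate. […] Eu-N1 antiphosphotyrosine was added for 1 h at 37 °C and read by time-resolved fluorescence. IC50 came from nonlinear sigmoidal fits, averaging at least 3 determinations.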

[18] = Plasma level in rats at 30 mg/kg; assay type: ADME, organism-based; design: dose 30 mg/kg; settings: rat
Outline: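 Fasted adult male Sprague–Dawley rats (n = 3) given a single oral gavage dose at 2 mL/kg in 3:1 gelucire/PG vehicle. Plasma prepared by acetonitrile protein precipitation and analyzed by HPLC–tandem MS.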

[19] = Solubility was determined; assay type: physicochemical
[20] = target: High affinity nerve growth factor receptor (Homo sapiens, UniProt P04629); test: Inhibition of TrkA receptor; outline: as §5
[21] = target: Vascular endothelial growth factor receptor 3 (Homo sapiens, UniProt P35916); test: Inhibition of Vascular endothelial growth factor receptor 3
Outline: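 Recombinant human VEGF-R3 cytoplasmic domain was expressed in baculovirus-infected insect cells and assayed by ELISA as for VEGF-R2, with PLC-γ/GST fusion substrate. […] Read-out was Eu-antiphosphotyrosine time-resolved fluorescence.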

[22] = target: T2, Vascular endothelial growth factor receptor (Homo sapiens); settings: HUVEC, 100 nM
[23] = system: Mus musculus; test: In vivo antitumor activity against SVR tumor growth in nude mice by oral administration of 10 mg/kg b.i.d. for 10 days; assay type: functional; settings: 240 h; outline: as §3
[24] = target: Fibroblast growth factor receptor 1 (Homo sapiens, UniProt P11362); test: Inhibition of Fibroblast growth factor receptor 1
[25] = target: T2, Vascular endothelial growth factor receptor (Homo sapiens); settings: HUVEC, 40 nM
[26] = target: T1, Vascular endothelial growth factor receptor 2; settings: HUVEC, 100 nM
[27] = target: T4, Serine/threonine-protein kinase Chk1 (Homo sapiens, UniProt O14757); test: Inhibition of Serine/threonine-protein kinase Chk1; outline: as §4
T4 sequence (O14757 whole entry): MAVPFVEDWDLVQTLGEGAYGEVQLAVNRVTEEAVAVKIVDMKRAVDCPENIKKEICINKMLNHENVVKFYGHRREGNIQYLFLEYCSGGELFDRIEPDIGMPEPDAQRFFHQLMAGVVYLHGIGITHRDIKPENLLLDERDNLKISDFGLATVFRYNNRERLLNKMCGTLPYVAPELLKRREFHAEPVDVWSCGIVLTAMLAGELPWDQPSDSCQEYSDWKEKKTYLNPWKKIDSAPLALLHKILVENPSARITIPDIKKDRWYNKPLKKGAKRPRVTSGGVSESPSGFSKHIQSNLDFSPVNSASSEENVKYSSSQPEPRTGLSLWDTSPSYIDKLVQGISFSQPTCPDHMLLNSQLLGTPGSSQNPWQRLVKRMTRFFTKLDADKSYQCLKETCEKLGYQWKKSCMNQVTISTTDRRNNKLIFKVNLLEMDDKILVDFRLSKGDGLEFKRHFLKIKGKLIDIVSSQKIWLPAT

[28] = target: Protein kinase C, PKC; classical (Rattus norvegicus, UniProt P05696+P68403+P63319); test: Inhibition of rat brain Protein kinase C
Outline: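 Enzyme was purified rat brain PKC, a mixture of the Ca2+-dependent α, β and γ isozymes.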

[29] = target: Angiopoietin-1 receptor (Homo sapiens, UniProt Q02763); test: Inhibition of Tyrosine protein kinase receptor TIE-2; outline: as §1
[30] = target: Vascular endothelial growth factor receptor 1 (Homo sapiens, UniProt P17948); test: Inhibition of Vascular endothelial growth factor receptor 1; outline: as §1
Sequence of Vascular endothelial growth factor receptor 1 (P17948 whole entry): as the sequence (P17948 whole entry, looked up) above

T1 sequence (P35968 whole entry, the tested form may be a part): as the sequence (P35968 whole entry, looked up) above

SMILES: O=C1NCc2c1c1c(c3[nH]c4ccccc4c23)Cc2ccccc2-1
- IC50 [1]: 110 nM

SMILES: CC(C)SCc1ccc2c(c1)c1c3c(c4c(c1n2CCCO)Cc1ccccc1-4)C(=O)NC3
- inhibition [2]: 100%

SMILES: CCSCc1ccc2c(c1)c1c3c(c4c(c1n2CCCO)Cc1ccccc1-4)C(=O)NC3
- inhibition [2]: 100%

SMILES: CC(C)OCc1ccc2[nH]c3c4c(c5c(c3c2c1)CNC5=O)-c1ccccc1C4
- IC50 [1]: 55 nM

SMILES: CC[C@H](C)OCc1ccc2c(c1)c1c3c(c4c(c1n2CCCO)Cc1ccccc1-4)C(=O)NC3
- inhibition [3]: 100%

SMILES: CC(C)(C)OCc1ccc2c(c1)c1c3c(c4c(c1n2CCCO)Cc1ccccc1-4)C(=O)NC3
- inhibition [3]: 100%
- inhibition [4]: 100%

SMILES: O=C1NCc2c3c(c4[nH]c5ccccc5c4c21)Cc1ccccc1-3
- IC50 [1]: 414 nM

SMILES: CCCOCc1ccc2c(c1)c1c3c(c4c(c1n2CCCO)Cc1ccccc1-4)C(=O)NC3
- inhibition [2]: 100%

SMILES: CC[C@@H](C)OCc1ccc2c(c1)c1c3c(c4c(c1n2CCCO)Cc1ccccc1-4)C(=O)NC3
- inhibition [3]: 100%

SMILES: CCOCc1ccc2c(c1)c1c3c(c4c(c1n2CCCO)Cc1ccccc1-4)C(=O)NC3
- inhibition [5]: 100%
- inhibition [4]: 75%

SMILES: CC(C)CCOCc1ccc2c(c1)c1c3c(c4c(c1n2CCCO)Cc1ccccc1-4)C(=O)NC3
- IC50 [1]: 276 nM

SMILES: COC(C)c1ccc2c(c1)c1c3c(c4c(c1n2CCCO)Cc1ccccc1-4)C(=O)NC3 (configuration not stated)
- inhibition [5]: 100%
- inhibition [4]: 25%

SMILES: CCCCOCc1ccc2c(c1)c1c3c(c4c(c1n2CCCO)Cc1ccccc1-4)C(=O)NC3
- inhibition [2]: 100%

SMILES: CC(C)OCc1ccc2c(c1)c1c3c(c4c(c1n2CCCOC(=O)CN(C)C)Cc1ccccc1-4)C(=O)NC3 [CEP-7055]
- inhibition in vivo at 23.8 mg/kg [6]: 70%

SMILES: CCC(CC)OCc1ccc2c(c1)c1c3c(c4c(c1n2CCCO)Cc1ccccc1-4)C(=O)NC3
- IC50 [1]: 35 nM

SMILES: Cc1ccc2c(c1)c1c3c(c4c(c1n2CCCO)Cc1ccccc1-4)C(=O)NC3
- IC50 [1]: 163 nM

SMILES: CC(C)OCc1ccc2c(c1)c1c3c(c4c(c1n2CCCO)Cc1ccccc1-4)C(=O)NC3 [CEP-5214]
- inhibition [7]: 89%
- IC50 [8]: > 10000 nM
- IC50 [9]: 448 nM
- IC50 [10]: > 10000 nM
- inhibition [11]: 75%
- inhibition in vivo at 20 mg/kg [12]: 70%
- IC50 [13]: > 3000 nM
- minimal effective dose [14]: 3 mg/kg
- IC50 [15]: 57 nM
- IC50 [16]: 1.6 nM
- IC50 [17]: 8 nM
- Cmax [18]: 100 ng/mL
- solubility [19]: 10 µg/mL (≈ 22.7 µM)
- IC50 [20]: > 3000 nM
- IC50 [21]: 4 nM
- inhibition [22]: 75%
- inhibition in vivo at 10 mg/kg [23]: 57%
- IC50 [24]: 162 nM
- inhibition [25]: 21%
- inhibition [26]: 100%
- IC50 [27]: > 3000 nM
- IC50 [28]: > 10000 nM
- IC50 [29]: > 10000 nM
- IC50 [30]: 16 nM

SMILES: CC(C)[S+]([O-])Cc1ccc2c(c1)c1c3c(c4c(c1n2CCCO)Cc1ccccc1-4)C(=O)NC3 (configuration not stated)
- IC50 [1]: 309 nM

SMILES: CC(=O)c1ccc2c(c1)c1c3c(c4c(c1n2CCCO)Cc1ccccc1-4)C(=O)NC3
- IC50 [1]: 187 nM

SMILES: O=C1NCc2c1c1c(c3c2c2cc(Br)ccc2n3CCCO)Cc2ccccc2-1
- IC50 [1]: 104 nM

SMILES: O=Cc1ccc2c(c1)c1c3c(c4c(c1n2CCCO)Cc1ccccc1-4)C(=O)NC3
- IC50 [1]: 105 nM
